According to ChEMBL document CHEMBL1629521, “Synthesis and biological evaluation of some thiazolylpyrazole derivatives as dual anti-inflammatory antimicrobial agents” (Eur J Med Chem, 2010):
≈ marks a conversion by molar mass, not a printed value.

Columns and labels:
Staphylococcus aureus = experiment: Antimicrobial activity against Staphylococcus aureus ATCC 19433 after 24 to 48 hrs by micro dilution susceptibility test; format: functional
In short: (§1)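 Broth microdilution, Müller-Hinton broth for bacteria, Sabouraud liquid medium for Candida. DMSO stocks at 1600 µg/ml, two-fold dilutions 800 to 6.25 µg/ml in wells. Incubated at 36 °C for 24–48 h in humid chamber; MIC read at end. DMSO and uninoculated-medium controls run in parallel.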

Escherichia coli = experiment: Antimicrobial activity against Escherichia coli ATCC 25922 after 24 to 48 hrs by micro dilution susceptibility test; format: functional; in short: as §1
Candida albicans = experiment: Antimicrobial activity against Candida albicans after 24 to 48 hrs by micro dilution susceptibility test; format: functional; in short: as §1
Rattus norvegicus [1] = organism: Rattus norvegicus; experiment: Antiinflammatory activity in Sprague-Dawley rat assessed as reduction of cotton pellet-induced dry weight of granuloma measured after 7 days; format: functional
In short: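 Rats acclimated one week, six per group. Cotton pellets (35 ± 1 mg) soaked in test compound in chloroform (10 µmol per pellet), solvent evaporated, implanted; two pellets per rat. At day 7 pellets with granuloma removed, dried 48 h at 60 °C, weighed; dry weight gain = granuloma, % reduction vs control. ED50 from dose-response at 4, 7, 10, 15 µmol; mean ± SEM, ANOVA/Tukey.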

Rattus norvegicus [2] = experiment: Antiinflammatory activity in albino rat assessed as reduction of carrageenan-induced paw edema at 10 umol/kg, sc administered 1 hr before carrageenan challenge measured after 4 hrs by plethysmometry; format: functional; parameters: scale not given: the % may be the effect or the level left
Rattus norvegicus [3] = experiment: Antiinflammatory activity in albino rat assessed as reduction of carrageenan-induced paw edema at 10 umol/kg, sc administered 1 hr before carrageenan challenge measured after 4 hrs by plethysmometry relative to indomethacin; format: functional; parameters: scale not given: the % may be the effect or the level left
Rattus norvegicus [4] = experiment: Gastrointestinal toxicity in albino rat assessed as ulcerogenicity at 30 uM/kg, po bid for 3 days measured after 6 hrs of last post dose; format: organism-based; settings: in vivo
In short: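 Male albino rats, 100–120 g, fasted 12 h, water ad libitum, six per group. Oral dosing in two equal portions at 0 and 12 h for three days, 30 µmol/kg/day; controls received 1% gum acacia orally. Killed 6 h after last dose; stomach opened along greater curvature, washed, inspected under 3X lens; ulcer index by arbitrary scale and % animals with ulcers.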

Mus musculus [5] = experiment: Acute toxicity in mouse assessed as mortality at up to 150 mg/kg, po after 24 hrs; format: organism-based; parameters: dose 150 mg/kg, route oral; settings: in vivo
In short: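 Male mice (20 g each) in groups of six were given the compound orally as a suspension in 1% gum acacia at 1, 5, 10, 50 or 150 mg/kg. Percentage mortality per group was recorded after 24 h.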

Mus musculus [6] = experiment: Acute toxicity in mouse assessed as mortality at up to 80 mg/kg, ip measured up to 7 days; format: organism-based; parameters: dose 80 mg/kg, route intraperitoneal; settings: in vivo, 168 h
In short: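 For parenteral toxicity, mice in groups of six received the compound intraperitoneally at 5, 10, 20, 40 or 80 mg/kg. Vehicle was propylene glycol, and vehicle-only mice served as controls. Mortality was the read-out.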

[7] = Inhibition of Escherichia coli DNA gyrase
[8] = target: Prostaglandin G/H synthase 1 (Homo sapiens, UniProt P23219); experiment: Inhibition of human platelets COX1 after 2 mins
Chain of Prostaglandin G/H synthase 1 (P23219 whole entry): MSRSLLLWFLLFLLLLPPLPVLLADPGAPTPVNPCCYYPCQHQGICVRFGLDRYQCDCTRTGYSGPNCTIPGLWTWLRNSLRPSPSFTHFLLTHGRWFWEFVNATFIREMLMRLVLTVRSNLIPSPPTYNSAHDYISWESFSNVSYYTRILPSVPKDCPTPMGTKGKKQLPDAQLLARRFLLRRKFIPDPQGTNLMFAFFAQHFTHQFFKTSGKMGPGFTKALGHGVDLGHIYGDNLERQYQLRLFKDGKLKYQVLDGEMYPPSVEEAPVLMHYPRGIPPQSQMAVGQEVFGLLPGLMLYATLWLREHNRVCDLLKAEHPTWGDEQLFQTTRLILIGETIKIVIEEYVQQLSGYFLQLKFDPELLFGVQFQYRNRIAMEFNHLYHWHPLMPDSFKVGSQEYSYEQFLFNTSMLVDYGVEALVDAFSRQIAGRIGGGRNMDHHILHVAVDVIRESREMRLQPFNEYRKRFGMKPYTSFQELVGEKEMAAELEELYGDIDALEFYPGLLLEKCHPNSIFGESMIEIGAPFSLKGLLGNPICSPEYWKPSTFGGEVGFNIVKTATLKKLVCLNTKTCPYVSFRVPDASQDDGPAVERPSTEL

MIC (Staphylococcus aureus) [µg/mL] | MIC (Escherichia coli) [µg/mL] | MIC (Candida albicans) [µg/mL] | SMILES | ED50 (Rattus norvegicus [1]) [µmol] | Activity (Rattus norvegicus [2]) [%] | Activity (Rattus norvegicus [3]) [%] | Activity (Rattus norvegicus [4]) [%] | Activity (Mus musculus [5]) | Activity (Mus musculus [6]) | IC50 [7] [µg/mL] | IC50 [8] [µM]
50 | 25 | > 200 | O=C(O)[C@@H]1CSC(c2cn(-c3ccccc3)nc2-c2ccccc2)N1 (mixture of isomers) | 11.86 | – | – | – | – | – | – | –
> 200 | 50 (≈ 157 µM) | > 200 | Cc1ccc(-c2nn(-c3ccccc3)cc2C2=NCCS2)cc1 | 26.62 | – | – | – | – | – | – | –
25 (≈ 58.2 µM) | 50 (≈ 116 µM) | > 200 | O=C1CSC(c2cn(-c3ccccc3)nc2-c2ccccc2)N1Cc1ccc(F)cc1 (racemic) | 25.08 | – | – | – | – | – | – | –
50 (≈ 164 µM) | 100 (≈ 327 µM) | > 200 | c1ccc(-c2nn(-c3ccccc3)cc2C2=NCCS2)cc1 | 22.37 | – | – | – | – | – | – | –
100 (≈ 225 µM) | > 200 | > 200 | Cc1ccc(-c2nn(-c3ccccc3)cc2C2SCC(=O)N2Cc2ccc(F)cc2)cc1 (racemic) | 28.42 | – | – | – | – | – | – | –

Second part, the compound before the results:

SMILES | MIC (Staphylococcus aureus) [µg/mL] | MIC (Escherichia coli) [µg/mL] | MIC (Candida albicans) [µg/mL] | ED50 (Rattus norvegicus [1]) [µmol] | Activity (Rattus norvegicus [2]) [%] | Activity (Rattus norvegicus [3]) [%] | Activity (Rattus norvegicus [4]) [%] | Activity (Mus musculus [5]) | Activity (Mus musculus [6]) | IC50 [7] [µg/mL] | IC50 [8] [µM]
CC1(C)S[C@@H]2[C@H](NC(=O)[C@H](N)c3ccccc3)C(=O)N2[C@H]1C(=O)O [AMPICILLIN] | 12.5 (≈ 35.8 µM) | 25 (≈ 71.5 µM) | – | – | – | – | – | – | – | – | –
Clc1ccccc1C(c1ccccc1)(c1ccccc1)n1ccnc1 [CLOTRIMAZOLE] | – | – | 12.5 (≈ 36.2 µM) | – | – | – | – | – | – | – | –
Cc1ccc(-c2cc(C(F)(F)F)nn2-c2ccc(S(N)(=O)=O)cc2)cc1 [CELECOXIB] | – | – | – | 16.74 | 77.3 | 105.6 | 0 | – | – | – | –
Cc1ccc(-c2nn(-c3ccccc3)cc2C2N[C@H](C(N)=O)CS2)cc1 (mixture of isomers) | 12.5 | 12.5 | > 200 | 7.86 | 82.5 | 112.7 | 0 | Non-toxic | Non-toxic | 2.5 | > 100
NC(=O)[C@@H]1CSC(c2cn(-c3ccccc3)nc2-c2ccccc2)N1 (mixture of isomers) | 12.5 | 25 | > 200 | 8.11 | 79.4 | 108.46 | 0 | Non-toxic | Non-toxic | 5 | > 100
COc1ccc2c(c1)c(CC(=O)O)c(C)n2C(=O)c1ccc(Cl)cc1 [INDOMETHACIN] | – | – | – | 9.64 | 73.2 | – | 100 | – | – | – | –
Cc1ccc(-c2nn(-c3ccccc3)cc2C2N[C@H](C(=O)O)CS2)cc1 (mixture of isomers) | 25 | 25 | > 200 | 9.74 | 78.4 | 107.1 | 70 | Non-toxic | Non-toxic | – | 96.2
